Screening results as filed in PubChem BioAssay.
Sampled rows, rich in hits. Any-hit rate of the full collection: about 2%.
eIF4H FP inh = inhibitors of RNA binding by human eIF4H; eIF4H fluorescence polarization binding assay; inhibition, % at 35 µM; AID 2012; Q15056; actives 0.94% (n = 290,000);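 also: calls also rest on retests at 20 µM and on dose response follow-up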
MLLE-PAM2 inh = inhibitors of microRNA-mediated deadenylation, human PABP1 MLLE binding; actives 0.36% (n = 360,000); inhibition, % at 20 µM; P11940; GST-MLLE / FITC-PAM2 fluorescence polarization; in the data active = inhibition above about 35%, passing the limit was not always enough
Target sequence (P11940 whole entry, looked up): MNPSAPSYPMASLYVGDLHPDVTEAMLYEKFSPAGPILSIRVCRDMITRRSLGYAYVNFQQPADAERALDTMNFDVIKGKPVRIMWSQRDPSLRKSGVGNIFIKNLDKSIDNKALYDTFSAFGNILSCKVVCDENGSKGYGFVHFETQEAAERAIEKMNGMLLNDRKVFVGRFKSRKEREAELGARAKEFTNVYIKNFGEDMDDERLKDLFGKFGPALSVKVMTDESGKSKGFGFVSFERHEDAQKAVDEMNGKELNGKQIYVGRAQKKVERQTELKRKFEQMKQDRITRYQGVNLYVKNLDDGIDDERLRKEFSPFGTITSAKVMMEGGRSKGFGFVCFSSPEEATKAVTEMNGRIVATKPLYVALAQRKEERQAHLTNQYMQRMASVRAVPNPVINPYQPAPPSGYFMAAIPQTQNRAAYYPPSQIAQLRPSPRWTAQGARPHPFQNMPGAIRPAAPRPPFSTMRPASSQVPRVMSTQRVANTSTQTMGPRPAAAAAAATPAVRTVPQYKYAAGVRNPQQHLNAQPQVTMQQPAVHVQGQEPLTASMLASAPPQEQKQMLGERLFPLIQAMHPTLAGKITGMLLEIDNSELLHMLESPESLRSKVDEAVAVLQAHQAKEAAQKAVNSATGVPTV
PABP polyA inh = PABP-poly(A) binding inhibition. inhibition, % at 35 µM. AID 2014. PABP-poly(A) RNA binding, fluorescence polarization. P11940. actives 1% (n = 290,000);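 also: calls also rest on retests at 20 µM and on dose response follow-up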
FID counter = displaces DNA intercalator in HCV helicase counter-screen | DNA fluorescent intercalator displacement, fluorescence | inhibition, % at 7.9 µM | actives 0.17% (n = 290,000); in the data active = inhibition above about 37%;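 also: higher means more ethidium bromide displaced from hairpin DNA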
NS3 helicase inh = blocks Hepatitis C virus NS3 helicase unwinding. actives 0.56% (n = 290,000). AID 1800. inhibition, % at 10.9 µM. NS3 helicase DNA unwinding, Cy5 molecular beacon fluorescence;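 active = inhibition above the mean of all tested compounds plus 3 SD, set per campaign, cut at about 35% in these data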
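Measured by: Cy5 fluorescence, 0 and 60 min reads / Assay system: NS3 helicase fragment of HCV / Control set: low DMSO, high thioflavine S at 110 µM / Times: 1 h reaction at 25 °C, ATP-initiated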
HCV core dimer = blocks dimerization of HCV core protein; inhibition, % at 5 µM; TR-FRET GST/Flag-core106 dimerization, 1536-well; actives 0.33% (n = 300,000); AID 1899;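 active = inhibition above the mean of all tested compounds plus 3 SD, set per screening campaign, cut at about 45% in these data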
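Material: GST/Flag-tagged HCV core106 proteins. Incubation: 4 h, 22.5 °C incubation. Read-out basis: inhibition (%) from 671 over 617 nm ratio. Measured by: TR-FRET, excitation 340 nm, emission 617 and 671 nm.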
Of the large screens only hits and unclear results are named; the others gave an inactive call. Unless noted, no rule for the calls is given here.

Cc1ccc(NC(=O)C(c2ccccc2)N2CCN(CC(=O)N3CCOCC3)CC2)cc1Cl (stereo unspecified)	none (no result: eIF4H FP inh, PABP polyA inh, FID counter, NS3 helicase inh, HCV core dimer)
CN(Cc1ccccc1)C(=O)c1[nH]cnc1C(=O)Nc1ccccc1F	none (no result: eIF4H FP inh, PABP polyA inh, FID counter, NS3 helicase inh, HCV core dimer)
COc1ccc(CCN2C(=O)NC(NC(C)=O)(C(F)(F)F)C2=O)cc1OC (stereo unspecified)	PABP polyA inh 83
O=[N+]([O-])c1ccccc1/C=N\Nc1nccs1	none
COc1c(C)cccc1C(=O)NCc1ccc2c(c1)OCO2	none
CC(=O)Oc1ccc2c(=O)c(Oc3ccccc3)coc2c1OC(C)=O	eIF4H FP inh 98.2, PABP polyA inh 2.0
COc1cccc(/C=N/NC(=S)Nc2cccnc2)c1	PABP polyA inh inconclusive
COCCN1CN(S(=O)(=O)c2ccccc2)c2nc3ccccc3nc21	MLLE-PAM2 inh 37.4
CC(=O)Nc1cccc(-c2ccnc3c2CC(C(=O)NCc2ccc(F)c(F)c2)O3)c1 (stereo unspecified)	none (no result: eIF4H FP inh, PABP polyA inh, FID counter, NS3 helicase inh, HCV core dimer)
COc1cccc(N2C(=O)CC(Nc3ccc(N4CCOCC4)cc3)C2=O)c1 (stereo unspecified)	none
COC(=O)C(C)Sc1nnc(Cc2cc(=O)[nH]c(=O)[nH]2)n1-c1ccc(Cl)cc1 (stereo unspecified)	none
COC(=O)c1sc(NC(=O)c2cccc([N+](=O)[O-])c2)c(C(N)=O)c1C	none
CCOc1ccc(NC(=O)CN(C)C(=O)CSC(C)C(=O)Nc2cc(C)on2)cc1OCC (stereo unspecified)	PABP polyA inh 55.3
CC(C)n1cc(C#N)c(N)n1	none (no result: eIF4H FP inh, PABP polyA inh, FID counter, NS3 helicase inh, HCV core dimer)
CCN(c1ccccc1)S(=O)(=O)c1cc(C(=O)O)ccc1C	eIF4H FP inh 53.2, PABP polyA inh 26.5
COC(Cn1cc(C)c(=O)[nH]c1=O)OC	none
CCCN1C[C@H](CSC)C[C@@H]2c3cccc4[nH]cc(c34)C[C@H]21	eIF4H FP inh 100.5, PABP polyA inh 2.0
COC(=O)c1sc(NC(=O)/C=C/c2ccc(C)o2)nc1C	eIF4H FP inh 95
O=C1/C(=C/c2ccco2)SC(=S)N1CC1CCCO1 (stereo unspecified)	eIF4H FP inh 74
O=C1Nc2ccccc2SC(c2ccccc2)C1O (stereo unspecified)	eIF4H FP inh inconclusive, PABP polyA inh 50, HCV core dimer 83
Clc1ccc(OCCCCSc2ncccn2)cc1	MLLE-PAM2 inh 38.3
Cc1cc(=O)oc2cc(Oc3ccc([N+](=O)[O-])cc3[N+](=O)[O-])ccc12	none
Cc1ccc(S(=O)(=O)C(C#N)c2nc3ccccc3nc2N2CC(C)OC(C)C2)cc1C (stereo unspecified)	eIF4H FP inh 85.0, PABP polyA inh 89.5
Cc1c(C)n(C(=O)CSc2nc3ccccc3[nH]2)c2ccccc12	eIF4H FP inh 68, PABP polyA inh 52
CC1CCCCC12NC(=O)N(CC(=O)Nc1sc3c(c1C(N)=O)CCC3)C2=O (stereo unspecified)	eIF4H FP inh 77.8, PABP polyA inh 73.5, HCV core dimer 69.3
N#CC(CC(=O)OCc1ccccc1)NC(=O)OCc1ccccc1 (stereo unspecified)	none (no result: eIF4H FP inh, PABP polyA inh, FID counter, NS3 helicase inh, HCV core dimer)
CCOC(=O)CSc1nc2c(sc(=S)n2-c2ccccc2OC)c(=O)n1-c1ccccc1OC	none
COc1ccc(N=C2S/C(=C\c3ccc(OCC(=O)O)cc3)C(=O)N2CCc2c[nH]c3ccccc23)cc1	PABP polyA inh 44 (no result: HCV core dimer)
COC(=O)c1ccccc1NC(=O)CN1C(=O)C2CCCN2c2ncc(Cl)cc21 (stereo unspecified)	HCV core dimer 50 (no result: MLLE-PAM2 inh)
S=C1NCCNC(=S)NCCOCCOCCN1	eIF4H FP inh active
Cc1csc(NC(=O)CCc2nc3ccccc3s2)n1	HCV core dimer 55
CCOC(=O)N1CCC(N(CCN(C)C)C(=S)Nc2ccccc2OCC)CC1	eIF4H FP inh active, PABP polyA inh 54
O=C1C(NS(=O)(=O)c2cccs2)=C(N2CCN(c3cccc(Cl)c3)CC2)C(=O)c2ccccc21	eIF4H FP inh 2.3, PABP polyA inh 51
CCN(Cc1nc2ccccc2c(=O)[nH]1)C(=O)COc1ccccc1-c1ccccc1	none (no result: eIF4H FP inh, PABP polyA inh, FID counter, NS3 helicase inh, HCV core dimer)
COC(=O)C1CC(=O)N(c2ccc(OCc3ccccc3Cl)cc2)C1 (stereo unspecified)	eIF4H FP inh 103, PABP polyA inh 44
CC(C)N(CCNC(=O)c1nn(Cc2ccccc2)c(=O)c2ccccc12)C(C)C	none
Cc1cc(NC(=O)C2CC(=O)N(c3cccc(C)c3C)C2)no1 (stereo unspecified)	none
CCn1c(C)c(C(C)=O)c(N2CCN(c3ccccn3)CC2)nc1=S	eIF4H FP inh 66, PABP polyA inh 67
COc1cc(-c2cnc3c(NC=O)cc(-c4cccc(C(=O)NCCN(C)C)c4)cn23)cc(OC)c1OC	none (no result: eIF4H FP inh, PABP polyA inh, FID counter, NS3 helicase inh, HCV core dimer)
OC(Cc1ccccc1)c1ncc(-c2ccc(Cl)cc2)[nH]1 (stereo unspecified)	none (no result: eIF4H FP inh, PABP polyA inh, FID counter, NS3 helicase inh, HCV core dimer)
CCC(=O)N1CCCC(C)(C(=O)Nc2ccc(OC(F)F)cc2)C1 (stereo unspecified)	none (no result: eIF4H FP inh, PABP polyA inh, FID counter, NS3 helicase inh, HCV core dimer)
COc1cc(NC(=O)N2CCc3nc(Nc4cc(Cl)cc(Cl)c4)ncc3C2)cc(OC)c1OC	none (no result: eIF4H FP inh, PABP polyA inh, FID counter, NS3 helicase inh, HCV core dimer)
Cc1ccc(S(=O)(=O)N(C)CC(=O)Nc2cccnc2)cc1	none
O=C(N/N=C/C=C/c1ccc([N+](=O)[O-])cc1)C1COc2ccccc2O1 (stereo unspecified)	none
COc1ccc(C(=O)Nc2nnc(Cc3ccccc3)s2)c(OC)c1	HCV core dimer 68
COc1ccccc1N1CCNC(C)C1=O (stereo unspecified)	none
Cc1cc(C(F)(F)F)nc(SCC(=O)NC2=NC(=O)C(C)S2)n1 (stereo unspecified)	MLLE-PAM2 inh 44
CC1(C(=O)NS(=O)(=O)c2cccc(C#N)c2)CCN1C(=O)c1cccc2ccccc12 (stereo unspecified)	none (no result: eIF4H FP inh, PABP polyA inh, FID counter, NS3 helicase inh, HCV core dimer)
CC1CCN(C(=S)c2ccc([N+](=O)[O-])cc2)CC1	MLLE-PAM2 inh 44
Cc1csc(NC(=O)CSc2sc3c(O)cc(=O)[nH]c3c2C#N)n1	eIF4H FP inh 64, PABP polyA inh 41
Cc1ccc(CC(=O)NNC(=O)c2ccncc2)cc1C	MLLE-PAM2 inh 57 (no result: eIF4H FP inh, PABP polyA inh, FID counter, NS3 helicase inh)
O=C(NC(=S)Nc1cccc2c(O)cccc12)c1ccco1	eIF4H FP inh 66, PABP polyA inh 55
CC(C)NC(=O)Nc1cccc2c1O[C@H](CN(C)C(=O)Nc1ccccc1)[C@@H](C)CN([C@H](C)CO)C2=O	none (no result: eIF4H FP inh, PABP polyA inh, FID counter, NS3 helicase inh, HCV core dimer)
COc1ccc(OC)c(S(=O)(=O)N2CCN(C(=O)c3cc(C4CC4)nn3-c3ccccc3)CC2)c1	MLLE-PAM2 inh 68 (no result: eIF4H FP inh, PABP polyA inh, FID counter, NS3 helicase inh, HCV core dimer)
O=C(NC(=S)Nc1ccccc1N1CCCC1)c1ccco1	eIF4H FP inh inconclusive, PABP polyA inh inconclusive
OCCc1ccc(O)c(-n2nc3ccccc3n2)c1	none
CC(C)(C)c1ccc(C(=O)Nc2ccc(Cl)cc2)cc1	none
O=c1cc(-c2ccc(O)cc2)oc2c1ccc1ccccc12	none (no result: eIF4H FP inh, PABP polyA inh, FID counter, NS3 helicase inh, HCV core dimer)
CC1CC1C(=O)Nc1nc(-c2cccs2)c(-c2cccs2)s1 (stereo unspecified)	HCV core dimer 50.5
COc1cccc(-c2nc(-c3ccccc3)nc(N3CCN(C)CC3)c2C#N)c1	eIF4H FP inh active
COCCOC(=O)C1=C(C)NC(=O)NC1c1c(Cl)nc2ccccn2c1=O (stereo unspecified)	MLLE-PAM2 inh 41
O=C(/C=C/c1c(Cl)cccc1Cl)N1CCN(c2ncccn2)CC1	none
CSc1ncc(CN2CCCC(C(=O)Nc3ccc(-c4ccco4)cc3)C2)cn1 (stereo unspecified)	HCV core dimer 57
